The values that follow come from ChEMBL document CHEMBL1671655, “Anidulafungin is fungicidal and exerts a variety of postantifungal effects against Candida albicans, C. glabrata, C. parapsilosis, and C. krusei isolates” (2009).

Converted amounts (≈) assume the structure as drawn. The source made the active and inactive calls. Starred links: 1 amine or outer side, 2 acyl side, 3 side chain; linkers in the order of their positions; H or OH if unused. Positions of bridges follow the written chain, without caps; N, C: chain ends. Non-standard residues stand in square brackets, D forms with d. Residues, ends and D or L forms follow the SMILES beside them. *: point of attachment. pTerphenylCO(4''-OnC5H11) = CCCCCOc1ccc(-c2ccc(-c3ccc(C(=O)*)cc3)cc2)cc1; Orn(4R-OH,5R-OH) = O=C([C@H](C[C@@H](O)[C@@H](O)N[*:3])N[*:1])[*:2]; hTyr(3S-OH,4S-OH) = N[C@H](C(=O)O)[C@H](O)[C@@H](O)c1ccc(O)cc1; Pro(3S-OH,4S-Me) = C[C@H]1CN[C@H](C(=O)O)[C@H]1O; Hyp = O=C(O)[C@@H]1C[C@@H](O)CN1

Assay [1] has as its system Candida albicans. Nature of the assay: Fungicidal activity against Candida albicans isolate 2 assessed as log reduction in bacterial count at 16 times MIC after 48 hrs by time-kill analysis. Format: functional. Conditions: isolate 2, 48 h. Put shortly: (§1)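 Isolates subcultured twice on SDA, suspended to 0.5 McFarland, giving ~1 x 10^5 to 5 x 10^5 CFU/ml in MOPS-buffered RPMI 1640 (pH 7.0) with or without drug at multiples of MIC (MIC by CLSI M27-A3). Tubes shaken at 35°C with continuous drug. Sampled at 0–48 h, diluted 10-fold and plated on SDA; CFU counted after 48 h at 35°C. Run twice per isolate; means.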

The test system of assay [2] is Candida parapsilosis. Nature of the assay: Fungicidal activity against Candida parapsilosis isolate S assessed as log reduction in bacterial count at 4 times MIC after 48 hrs by time-kill analysis. The class given is functional. Conditions: Lodderomyces parapsilosis. Put shortly:
(§2)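 Isolates subcultured twice on SDA, then suspended to 0.5 McFarland and diluted into RPMI 1640 (MOPS, pH 7.0) with or without anidulafungin, giving about 1 x 10^5 to 5 x 10^5 CFU/ml. Tubes were shaken at 35°C. Samples were taken at 0, 2, 4, 8, 12, 24 and 48 h, serially diluted 10-fold, plated on SDA, and CFU counted after 48 h at 35°C. Each isolate was run twice; mean values.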

Assay [3] deals with Candida parapsilosis. Nature of the assay: Fungicidal activity against Candida parapsilosis isolate S assessed as log reduction in bacterial count at MIC after 48 hrs by time-kill analysis. Format: functional. Conditions: Lodderomyces parapsilosis. Put shortly:
as §2

Assay [4] deals with Nakaseomyces glabratus. As to the kind of experiment: Fungicidal activity against Candida glabrata isolate 1 assessed as log reduction in bacterial count at MIC after 48 hrs by time-kill analysis. The class given is functional. Conditions: isolate 1, 48 h. Put shortly: as §1
Assay [5] has as its system Candida albicans. As to the kind of experiment: Fungicidal activity against Candida albicans isolate 1 assessed as log reduction in bacterial count at 4 times MIC after drug exposure for 1 hr followed by washout measured after 48 hrs in the absence of drug by PAFE study. The class given is functional. Summed up:
(§3)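 Starting inoculum ~1 x 10^5 to 5 x 10^5 CFU/ml in MOPS-buffered RPMI 1640 (pH 7.0) with drug at multiples of the CLSI M27-A3 MIC. After 1 h at 35°C, cells washed and centrifuged three times at 1,400 x g for 10 min, then resuspended in warm drug-free RPMI. Shaken at 35°C and plated on SDA at 0–48 h; CFU counted after 48 h. Run twice per isolate; means.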

In assay [6] the test system is Candida parapsilosis. Nature of the assay: Fungicidal activity against Candida parapsilosis isolate A assessed as log reduction in bacterial count at 4 times MIC after drug exposure for 1 hr followed by washout measured after 48 hrs in the absence of drug by PAFE study. Conditions: Lodderomyces parapsilosis. The class given is functional. Summed up:
(§4)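 Inoculum about 1 x 10^5 to 5 x 10^5 CFU/ml in RPMI 1640 (MOPS, pH 7.0) with drug, shaken at 35°C for 1 h. Cells were then washed and centrifuged at 1,400 x g for 10 min (3 cycles) and resuspended in warm drug-free RPMI. Samples plated on SDA at 0, 2, 4, 8, 12, 24 and 48 h; CFU counted after 48 h at 35°C. Run twice per isolate; means.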

Assay [7] concerns Candida parapsilosis. Nature of the assay: Fungicidal activity against Candida parapsilosis isolate S assessed as log reduction in bacterial count at MIC after drug exposure for 1 hr followed by washout measured after 48 hrs in the absence of drug by PAFE study. Format: functional. Conditions: Lodderomyces parapsilosis. Summed up: as §4
For assay [8], the system named is Nakaseomyces glabratus. As to the kind of experiment: Fungicidal activity against Candida glabrata isolate 1 assessed as log reduction in bacterial count at 16 times MIC after drug exposure for 1 hr followed by washout measured after 48 hrs in the absence of drug by PAFE study. The class given is functional. Summed up: as §3
The subject of assay [9] is Nakaseomyces glabratus. As to the kind of experiment: Fungicidal activity against Candida glabrata isolate 1 assessed as log reduction in bacterial count at 4 times MIC after drug exposure for 1 hr followed by washout measured after 48 hrs in the absence of drug by PAFE study. The class given is functional. Summed up: as §3
Assay [10] concerns Meyerozyma guilliermondii. Nature of the assay: Antifungal activity against Candida guilliermondii by NCCLS M27A broth microdilution method. The class given is functional.
Assay [11] has as its system Candida parapsilosis. As to the kind of experiment: Antifungal activity against Candida parapsilosis isolate S by CLSI M27-A3 broth microdilution method. The class given is functional. Conditions: Lodderomyces parapsilosis. Put shortly: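 CLSI M27-A3 broth microdilution in RPMI 1640 buffered to pH 7.0 with MOPS. Starting inoculum 0.5 x 10^3 to 2.5 x 10^3 cells/ml, incubated at 35°C. MIC read as the lowest concentration giving >50% growth reduction versus control. Each isolate tested on at least three occasions.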
Background: In broth dilution the organism is exposed to a series of concentrations in liquid medium.

In assay [12] the test system is Candida albicans. Nature of the assay: Antifungal activity against Candida albicans ATCC 90028 assessed as time period for bacterial growth inhibition at 16 times MIC after 1 hr drug exposure. Format: functional. Put shortly: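 Inoculum of about 1 x 10^5 to 5 x 10^5 CFU/ml in MOPS-buffered RPMI (pH 7.0), shaken at 35°C and exposed to drug for 1 h. Cells then washed and centrifuged three times and resuspended in drug-free warm RPMI. Samples plated on SDA at 0, 2, 4, 8, 12, 24 and 48 h, with CFU counted after 48 h at 35°C. Run twice per isolate; values are means.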

The test system of assay [13] is Pichia kudriavzevii. Nature of the assay: Increase in susceptibility to SDS in Candida krusei isolate ATCC 6258 assessed as cell wall damage at MIC after 1 hr relative to control. The class given is functional, organism-based. Put shortly:
(§5)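 Cells recovered 8 h after a 1-h drug exposure were grown in YPD with 1% glucose to exponential phase and adjusted to OD599 0.1. Undiluted culture and 10-fold serial dilutions were spotted onto YPD plates containing SDS (0.01 to 0.04%), then incubated 72 h at 30°C. Growth compared with unexposed control cells; triplicate.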

In assay [14] the test system is Candida parapsilosis. As to the kind of experiment: Increase in susceptibility to SDS in Candida parapsilosis isolate A assessed as cell wall damage at 4 times MIC after 1 hr relative to control. Format: functional, organism-based. Put shortly: as §5
Assay [15] concerns Nakaseomyces glabratus. As to the kind of experiment: Increase in susceptibility to SDS in Candida glabrata isolate 3 assessed as cell wall damage at 4 times MIC after 1 hr relative to control. Format: functional, organism-based. Summed up:
as §5

The subject of assay [16] is Candida parapsilosis. As to the kind of experiment: Increase in susceptibility to calcofluor white in Candida parapsilosis isolate 1 assessed as cell wall damage at 4 times MIC after 1 hr relative to control. Format: functional, organism-based. Summed up:
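Candida given a 1-h anidulafungin pulse in MOPS-buffered RPMI 1640 (pH 7.0) at 35°C, washed three times by centrifugation, and regrown drug-free. Cells collected 8 h later, grown in YPD with 1% glucose to exponential phase, and set to OD599 0.1. Undiluted culture and 10-fold dilutions (4 µl) spotted on YPD plates with calcofluor white, then 30°C for 72 h. Triplicate; compared with no-drug cells.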

The test system of assay [17] is Nakaseomyces glabratus. Nature of the assay: Inhibition of Candida glabrata isolate 1 adherence to human buccal epithelial cells at 4 times MIC after 1 hr by adherence assay relative to control. Format: functional, Epithelial cell. Summed up:
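Candida collected 8 h after a 1-h 4x MIC pulse and washout were grown on SDA for 24 h at 35°C. Buccal epithelial cells were pooled from three donors and washed in PBS. Cells (1 x 10^5/ml) were mixed 1:1 by volume with Candida (1 x 10^6/ml) and shaken 1 h at 37°C. Mixtures were filtered, washed, and Gram-stained, and Candida were counted per 100 epithelial cells. Run in duplicate on ≥2 occasions; Student's t test against unexposed controls.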

For assay [18], the system named is Nakaseomyces glabratus. As to the kind of experiment: Antifungal activity against Candida glabrata isolate 1 coincubated with mouse J774 macrophages assessed as macrophage induced bacterial cell killing at 4 times MIC (reference value: 12 +/- 10 %). Format: functional.

For the compound `CCCCCOc1ccc(-c2ccc(-c3ccc(C(=O)N[C@H]4C[C@@H](O)[C@@H](O)NC(=O)[C@@H]5[C@@H](O)[C@@H](C)CN5C(=O)[C@H]([C@@H](C)O)NC(=O)[C@H]([C@H](O)[C@@H](O)c5ccc(O)cc5)NC(=O)[C@@H]5C[C@@H](O)CN5C(=O)[C@H]([C@@H](C)O)NC4=O)cc3)cc2)cc1` [ANIDULAFUNGIN] ({pTerphenylCO(4''-OnC5H11)}-[Orn(4R-OH,5R-OH)]T[Hyp][hTyr(3S-OH,4S-OH)]T[Pro(3S-OH,4S-Me)]; lactam 1-C), the log reduction was determined as 2.86 log CFU/ml in assay [1]; 2.77 log CFU/ml in [2]; 1.32 log CFU/ml in [3]; 1.8 log CFU/ml in [4]; 1.18 in assay [5]; 2.54 in [6]. Further, the values for the log reduction in assay [7], in [8] and in assay [9] were 0.41, 3.36 and 2.81, respectively. The MIC90 (commonly an inhibitory concentration at the 90% level, which refers to growth in some studies and to a panel of isolates in others) in [10] stood at 2 µg/mL (≈ 1.75 µM). Also, in assay [11], the MIC (as a rule, the smallest concentration in the dilution series that meets the test's criterion for growth inhibition) came out at 1 µg/mL (≈ 0.877 µM). Also, the Time in [12] amounted to 8 h. Further, the result in assay [13], in assay [14], in assay [15] and in assay [16] was Active. For the same compound, the “inhibition (INH)” value worked out at 62% in [17] and 33% in assay [18].
